For eleven compounds, Ki results are on record in ChEMBL document CHEMBL1132121, “Potent, low-molecular-weight non-peptide inhibitors of malarial aspartyl protease plasmepsin II” (J Med Chem, 1999).

For assay [1], the target named is Plasmepsin II (Plasmodium falciparum, UniProt P46925). The assay is described as follows: Inhibitory activity against plasmepsin-2. Put shortly: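 Activated Plm II proenzyme, 0.6–0.7 nM final, in 0.1 M sodium acetate pH 5.0 with 10% glycerin and 0.01% Tween-20. Inhibitor in DMSO, preincubated 4.5 min at 25 °C, then DABCYL/EDANS fluorogenic peptide substrate added (Km 0.75 μM). Fluorescence (ex 336/em 490 nm) followed over time. Five to six inhibitor concentrations, duplicate or triplicate. Ki by Williams–Morrison nonlinear fit.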

In assay [2] the target is Cathepsin D (Homo sapiens, UniProt P07339). The assay is described as follows: Compound was tested for the inhibitory activity against human liver cathepsin D. In a few lines:
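Human liver cathepsin D, 0.7 nM final, in 0.1 M formic acid buffer pH 3.7. […] Fluorescence (ex 336/em 490 nm) followed over time. Ki obtained by nonlinear fit to the Williams–Morrison tight-binding equation.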

Chain of Cathepsin D (P07339 65-162 limits assumed): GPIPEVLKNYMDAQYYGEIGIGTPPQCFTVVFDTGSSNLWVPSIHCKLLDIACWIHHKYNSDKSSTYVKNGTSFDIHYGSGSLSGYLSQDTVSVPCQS
Chain of Cathepsin D (P07339 169-412 limits assumed): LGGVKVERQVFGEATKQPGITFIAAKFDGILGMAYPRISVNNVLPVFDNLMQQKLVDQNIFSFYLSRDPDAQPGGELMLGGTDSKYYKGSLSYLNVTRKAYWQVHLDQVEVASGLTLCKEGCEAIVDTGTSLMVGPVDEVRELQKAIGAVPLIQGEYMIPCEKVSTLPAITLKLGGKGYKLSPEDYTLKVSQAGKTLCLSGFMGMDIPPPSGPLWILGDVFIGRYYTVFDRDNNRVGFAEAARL
Chain of Plasmepsin II (P46925 whole entry): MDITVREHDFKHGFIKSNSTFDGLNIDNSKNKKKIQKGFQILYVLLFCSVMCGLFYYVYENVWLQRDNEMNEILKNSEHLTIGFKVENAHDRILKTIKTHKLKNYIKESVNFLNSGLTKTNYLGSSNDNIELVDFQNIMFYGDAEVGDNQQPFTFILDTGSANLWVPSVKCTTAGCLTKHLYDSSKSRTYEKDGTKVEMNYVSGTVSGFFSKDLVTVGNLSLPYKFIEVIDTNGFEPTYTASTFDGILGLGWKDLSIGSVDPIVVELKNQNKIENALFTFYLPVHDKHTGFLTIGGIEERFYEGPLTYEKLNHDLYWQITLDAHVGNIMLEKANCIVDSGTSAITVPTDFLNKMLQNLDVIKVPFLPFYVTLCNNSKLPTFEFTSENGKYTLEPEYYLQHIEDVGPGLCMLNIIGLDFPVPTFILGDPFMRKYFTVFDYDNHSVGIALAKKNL

Take `CN1CCC(C(=O)N(CCc2ccc3c(c2)OCO3)C[C@H](O)[C@H](Cc2ccccc2)NC(=O)COc2cccc(Cl)c2)CC1`: the figures for the Ki in assay [1] and in assay [2] were 2 nM and 5.8 nM, respectively.
On the same counts, the results for `COc1ccc(CCN(C[C@H](O)[C@H](Cc2ccccc2)NC(=O)c2cc(OC)c(OCc3ccccc3)c(OC)c2)C(=O)C2CCNCC2)cc1` are 9 nM and 71 nM.
The matching figures for `COc1ccc(CCN(C[C@H](O)[C@H](Cc2ccccc2)NC(=O)c2cc(OC)c(OCc3ccccc3)c(OC)c2)C(=O)C2CCN(C)CC2)cc1`: 4.1 nM and 58 nM.
`Cc1ccc(C)c(OCC(=O)N[C@@H](Cc2ccccc2)[C@@H](O)CN(CCc2ccc3c(c2)OCO3)C(=O)CCN2C(=O)c3ccccc3C2=O)c1` registered a Ki in assay [1] of 300 nM.
In assay [1], `O=C(COc1cccc(Cl)c1)N[C@@H](Cc1ccccc1)[C@@H](O)CN(CCc1ccc2c(c1)OCO2)C(=O)CCN1C(=O)c2ccccc2C1=O` displayed a Ki of 220 nM.
Turning to `CC(=O)N1CCC(C(=O)N(CCc2ccc3c(c2)OCO3)C[C@H](O)[C@H](Cc2ccccc2)NC(=O)CNc2cccc(Cl)c2)CC1`, the Ki in assay [1] was 3 nM; in assay [2], 1.3 nM.
On the same counts, the results for `CC(=O)N1CCC(C(=O)N(CCc2ccc3c(c2)OCO3)C[C@H](O)[C@H](Cc2ccccc2)NC(=O)COc2cccc(Cl)c2)CC1` are 4 nM and 1.9 nM.
`COc1cc(C(=O)N[C@@H](Cc2ccccc2)[C@@H](O)CN(CCc2ccc3c(c2)OCO3)C(=O)CCN2C(=O)c3ccccc3C2=O)cc(OC)c1OCc1ccccc1` came in with a Ki in assay [1] of 100 nM.
With `COc1ccc(CCN(C[C@H](O)[C@H](Cc2ccccc2)NC(=O)COc2cccc(Cl)c2)C(=O)C2CCNCC2)cc1`, the figures for the Ki in assay [1] and in assay [2] were 4.3 nM and 63 nM, respectively.
The matching figures for `COc1ccc(CCN(C[C@H](O)[C@H](Cc2ccccc2)NC(=O)COc2cccc(Cl)c2)C(=O)C2CCN(C)CC2)cc1`: 2 nM and 9.8 nM.
On the same counts, the results for `COc1cc(C(=O)N[C@@H](Cc2ccccc2)[C@@H](O)CN(CCc2ccc3c(c2)OCO3)C(=O)C2CCN(C(C)=O)CC2)cc(OC)c1OCc1ccccc1` are 4.8 nM and 4.3 nM.
